Screening results (PubChem)
HIF act: HIF pathway transcriptional activation. U2OS HRE-luciferase reporter, luminescence; normalized: DMSO 0%, desferrioxamine 100%. activation, % at 7.5 µM (by protocol). 300,000 compounds, 0.32% hits. AID 1910;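 active = mean activation of at least 10% of the iron chelator positive control signal, with at least half of replicates also reaching 10%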
NR2E3 ag-1: agonists of human nuclear receptor NR2E3; GST-NR2E3/biotin-RetCOR TR-FRET, 1536-well; 320,000 compounds, 0.12% hits; Q9Y5X4; AID 2300; inhibition of corepressor binding, % at 4.78 µM;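 active = percent inhibition above the cutoff of mean plus 3 SD of all tested compounds, set per screening campaign, cut at about 20% in these data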
Target sequence (Q9Y5X4 whole entry, looked up): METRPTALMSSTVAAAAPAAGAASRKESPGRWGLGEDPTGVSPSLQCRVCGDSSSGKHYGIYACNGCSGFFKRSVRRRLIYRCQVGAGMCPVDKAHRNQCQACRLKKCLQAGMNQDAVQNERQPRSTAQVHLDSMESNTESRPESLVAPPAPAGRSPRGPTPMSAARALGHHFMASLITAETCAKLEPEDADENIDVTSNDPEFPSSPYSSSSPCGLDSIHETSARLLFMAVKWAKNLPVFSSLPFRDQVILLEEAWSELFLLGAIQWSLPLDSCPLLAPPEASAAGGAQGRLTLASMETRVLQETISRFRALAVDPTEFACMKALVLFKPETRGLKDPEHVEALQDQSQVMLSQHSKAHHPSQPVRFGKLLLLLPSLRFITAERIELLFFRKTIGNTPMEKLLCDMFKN
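System: GST-tagged NR2E3 plus biotinylated RetCOR corepressor; Amount: 1.35 nM GST-tagged NR2E3 final; Dosing: single nominal compound dose of 4.8 µM; Schedule: 5 h incubation at 4 °C; Technique: TR-FRET with europium anti-GST and streptavidin-D2, 340 nm excitation; Controls: biotin wells as high control, 0.6% DMSO wells as low control.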
TROY NFkB inh: blocks TROY-dependent signaling in reporter cells; Q293 LMP1-TROYcd NF-kB luciferase reporter, 4 h; inhibition, % at 10 µM; 360,000 compounds, 0.98% hits; AID 1347056;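 active = compounds whose plate-normalised and pattern-corrected inhibition of the luciferase reporter signal at the single screening dose is 50% or more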
EBV LMP1 NFkB: reduces LMP1-driven NF-kappaB luciferase signal; LMP1-induced NF-kappaB luciferase reporter cells, luminescence; inhibition, % at 12.5 µM; 350,000 compounds, 0.69% hits; in the data active = inhibition above about 41%
NR2E3 ag-2: agonists of human NR2E3 nuclear receptor | inhibition of corepressor binding, % at 3.98 µM | 360,000 compounds, 0.35% hits | AID 602229 | Q9Y5X4 | CHO-S Gal4-NCOR/VP16-NR2E3 two-hybrid, luciferase;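 active = inhibition above the mean of all tested compounds plus 3 SD, cut at about 70% in these data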;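 also: higher means lower luciferase signal from less NR2E3 corepressor binding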
A number is an active result; 0 = inactive; - = no result shown; ! = not active in a repeat. Rows were chosen to be rich in hits. Some 2% of all compounds tested hit in one or more screens of this group.

SMILES	HIF act	NR2E3 ag-1	TROY NFkB inh	EBV LMP1 NFkB	NR2E3 ag-2
CCOc1ccc(N2CC(O)=C(c3nc4ccccc4c(=O)[nH]3)C2=N)cc1	0	0	0	46	0
CC(NS(=O)(=O)c1ccc(Br)cc1)C(=O)NCCc1ccccc1 (configuration not stated)	0	0	56.8	0	0
Cc1ccc(-c2c(C(=O)N/N=C/c3cccnc3)nnn2-c2nonc2N)cc1	0	0	0	0	0
CCOC(=O)COc1ccc(S(=O)(=O)NCc2ccncc2)cc1	0	0	0	0	0
Cc1cccc(Cn2nnc3c2C(=O)c2ccccc2C3=O)c1	0	0	0	0	0
Cc1csc(NC(=O)Cc2ccc(F)cc2)n1	0	0	0	0	0
CC(C)(C)CN1C(=O)C(=O)NC[C@@H]1CC1CCCCC1	-	-	0	-	0
CCc1nc2c(OCc3ccc(Cl)cc3)cccn2c1N(C)C(=O)c1ccc2c(c1)OCO2	-	-	0	-	0
CC1(C(=O)OCC(=O)Nc2nc(-c3ccc(F)c(F)c3)cs2)CC1(Cl)Cl (configuration not stated)	0	0	81.7	0	0
COc1ccc(N=C2S/C(=C\c3ccc(OC(C)C(=O)O)c(OC)c3)C(=O)N2CCc2c[nH]c3ccccc23)cc1 (configuration not stated)	0	-	54.3	0	0
COc1ccc(-c2nnc(SCc3nc4ccccc4c(=O)[nH]3)o2)cc1	0	0	56.0	0	0
Cc1cccnc1NC(=O)Nc1cccc2ccccc12	0	0	65.8	0	0
Cc1sc(-c2ccccn2)nc1OC(=O)c1cccc(Cl)c1Cl	0	0	0	0	0
COc1nccc(C(F)(F)F)c1C(=O)NC(=O)Nc1c(C)cccc1C	0	0	0	0	0
N/C(=N\OC(=O)/C=C/c1ccccc1Cl)c1ccccn1	0	0	68.0	0	0
CC(=O)Nc1ccc(C(=S)NCC2(N(C)C)CCCCC2)cc1	0	0	0	0	0
CC(=O)O[C@]1(C(C)=O)CC[C@H]2[C@@H]3C=C(C)C4=CC(=O)CC[C@@H]4[C@H]3CC[C@@]21C	-	0	0	52.1	0
Cc1ccccc1NC1=C(C(=O)c2ccccc2)N(C)S(=O)(=O)c2ccccc21	0	0	0	0	0
Cc1cc(C(=O)CN2C(=O)C(=O)N(Cc3ccccc3)C2=O)c(C)n1-c1ccccc1F	0	0	0	0	0
O=C(Nc1cccc2c1CCCC2)c1cc(C2CCCCN2C(=O)OCCF)on1 (configuration not stated)	-	-	0	-	0
COc1ccccc1N1C(C)=CC(=C(C#N)c2nc3ccccc3s2)C=C1C	0	0	71.8	0	0
CS(=O)(=O)c1ccc(-n2nnc3ccccc32)c([N+](=O)[O-])c1	0	0	0	0	0
COCCN(CC(=O)NC1CCCCC1)C(=O)/C=C/C(=O)c1ccc(OC)cc1O	0	-	58.4	0	0
CCC/C(=N/NC(=O)c1cccc(Cl)c1)c1ccccc1	10	0	0	0	0
O=CN/N=C/c1c(O)ccc2ccccc12	0	0	0	0	0
SMILES	HIF act	NR2E3 ag-1	TROY NFkB inh	EBV LMP1 NFkB	NR2E3 ag-2
Cc1ccc2nc(Cl)c3nnnn3c2c1	0	0	84	0	0
Cc1ccc(C2=Nc3ccccc3N=C(c3ccco3)C2)c(O)c1	0	0	50	0	0
CCCCN1CC(N2CCN(C)CC2)CS1(=O)=O (configuration not stated)	-	-	0	-	0
CCc1cc(SC#N)cc(C)c1N	0	0	57	0	0
CC(C)(C)c1ccc(C(=O)Nc2sc3c(c2C(=O)O)CCC3)cc1	0	0	61.9	0	0
CCc1cccc(NC(=O)C2CCCN2S(=O)(=O)c2ccccc2C(F)(F)F)c1 (configuration not stated)	-	-	0	0	0
O=C1/C(=C/c2ccc(N3CCOCC3)o2)SC(=Nc2ccccc2)N1CCc1c[nH]c2ccccc12	0	0	0	0	0
O=C(c1cc(-c2ccc(F)cc2)on1)N1CCCCCC1	0	0	0	0	0
Cc1onc(-c2ccccc2)c1C(=O)Nc1ccccc1N1CCOCC1	0	0	0	0	0
COc1ccc(C(=O)/C=C/C(=O)N(Cc2ccc3c(c2)OCO3)C(C(=O)NC2CCCCC2)c2ccncc2)c(O)c1 (configuration not stated)	0	0	0	0	0
Cc1ccc(-c2nc3c(c(=O)c4ccccc4n3C)c(=O)n2Cc2ccco2)cc1	0	0	0	0	0
CCOC(=O)[C@]12CCC=C1N(Cc1ccc(Cl)cc1Cl)C(=O)[C@H](CC(=O)N1CCC(c3ccccc3)CC1)C2	-	-	0	-	0
Cc1ccc(-n2c(N)c(Br)c(=O)[nH]c2=O)cc1C	0	0	0	0	0
CCc1ccc(C(=O)NC(=S)Nc2ccc(N3CCOCC3)cc2)cc1	0	0	53	0	0
Cc1cccc(Cn2nc(C(C)(C)C)cc2C(=O)Nc2ccc(F)cc2)c1	0	0	57.5	0	0
O=c1[nH][nH]c2c1[C@H](c1ccc(F)cc1)O[C@H](C1CCCCC1)C2	-	-	0	-	0
CC(C)(C)C(=O)Cn1ncc(N2CCOCC2)c(Cl)c1=O	0	0	0	0	0
CCCN(CC(=O)Nc1ccccc1C)C(=O)C1CC(=O)N(Cc2ccccc2)C1 (configuration not stated)	0	0	0	0	0
Cc1c(NS(=O)(=O)c2cccs2)cccc1-c1nc2cccnc2s1	0	0	0	0	0
O=S(=O)(CCSc1nc2ccccc2s1)c1nc2ccccc2s1	13	0	69	0	0
COc1ccc(Cn2c(O)c(C=Nc3ccccc3C(=O)O)c3ccccc3c2=O)cc1	0	0	52	44	0
CCCC(C(=O)Nc1cccc(S(=O)(=O)N2CCCC2)c1)c1ccccc1 (configuration not stated)	0	0	0	0	0
Cc1ccc(C(=O)N2CCN(c3ccc(NC(=S)NC(=O)Cc4ccccc4)cc3)CC2)cc1	0	0	0	0	72.0
Cc1c(C(=O)N/N=C/c2ccncc2)nnn1-c1nonc1N	-	-	0	0	0
Cc1cc(C)n(C(C)CC(=O)Nc2ccc3c(c2)OCO3)n1 (configuration not stated)	0	0	0	0	0
SMILES	HIF act	NR2E3 ag-1	TROY NFkB inh	EBV LMP1 NFkB	NR2E3 ag-2
CCCOc1ccc2cc(-c3ccccn3)c(=O)oc2c1	0	0	63.6	60.5	0
CCn1ncc(C2=NOC(C(=O)Nc3ccc4c(c3)OCO4)C2)c1C (configuration not stated)	110	0	0	0	0
CN(C)c1nc2c(N)ncnc2n1C1OC(CO)C(O)C1O (configuration not stated)	-	-	0	0	0
Cc1ccc(S(=O)(=O)N2CCOCC2)cc1C(=O)N1CCC(Cc2ccccc2)CC1	0	0	0	0	0
O=C(NNC(=S)NC1CCCCC1)c1sc2ccccc2c1Cl	0	0	76	0	0
Cc1ccc(C)c(N2CCN(C(=O)C3CCCN(c4ncnc5c4nc4n5CCCCC4)C3)CC2)c1 (configuration not stated)	0	0	0	0	0
Cc1cc2oc(=O)cc(Cn3ncc(Cl)c(Cl)c3=O)c2cc1Cl	0	0	82.6	0	0
O=C(N/C(=C/c1ccc(Cl)cc1)c1nc2ccccc2[nH]1)c1ccco1	0	0	0	0	0
